For series [1] the following is noted: Lipinski's Rule of Five criterion; ref Lipinski et al. [2001]; cited from earlier work.
Series [2] can be described thus: Elimination of andrographolide in urine and feces. Format: in vivo, beagle dogs. Put shortly:
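Male beagles (2.0–2.5 y, 10–15 kg; n = 4/group), fasted 10 h with water, caged singly; oral capsules equivalent to 3 mg/kg andrographolide, single dose and daily for 7 days. Urine centrifuged; feces mixed 50:50 w/v with methanol. Samples hydrolysed with β-glucuronidase solution (1,000 U/mL, pH 6.8, 37 °C, 30 min), methanol-precipitated with digoxin internal standard, LC-MS/MS (triple quadrupole); mean ± SD.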

The conditions of series [3]: poor water solubility and high permeability; ref Lee et al. [2019]; cited from earlier work.
For series [4] the following is noted: SDS at 1.0% w/w mixed in diet; ref Elder [1983]; cited from earlier work.

Turning to `C=C1CC[C@@H]2[C@](C)(CO)[C@H](O)CC[C@@]2(C)[C@@H]1C/C=C1/C(=O)OC[C@H]1O` [andrographolide, Andrographolide], in series [1], the logP value entry is given as “lower than 5”. Further, in series [2] (beagle, dog, urine, po, 3 mg/kg), the dose excreted is 0.1 to 1%. Further, the “Feces excretion of andrographolide” value in series [2] (of the administered dose, after oral administration of A. paniculata formulations) is reported as “less than 0.4%”. In addition, the “Biopharmaceutics Classification System (BCS) category” value in series [3] was “BCS class II”.
Consider `CCCCCCCCCCCCOS(=O)(=O)[O-].[Na+]` [SDS, Sodium dodecyl sulfate], for which the “Abnormalities in long-term study” value in series [4] was “did not result in any abnormalities”.

The values are drawn from article PMC10868414 (Pharmaceutical Biology, 2024).
